Bioassay records as filed in PubChem.
Hits are enriched below; roughly 2% of the tested compounds scored in any of these assays.
LMPTP inh = blocks human LMPTP phosphatase | recombinant LMPTP-A, OMFP fluorogenic substrate, fluorescence intensity | inhibition, % at 20 µM | 0.22% of 360,000 active | AID 651560;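 active = compounds that cut the enzyme signal by at least half of the control window in the single-dose screen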;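 note: plate controls were DMSO wells with enzyme plus substrate for no effect and substrate without enzyme for full effect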
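Assay system: LMPTP-A, protein tyrosine phosphatase of low molecular weight / Medium: pH 6.0 Bis-Tris buffer with DTT and Triton X-100 / Schedule: 50 min enzyme reaction at room temperature, protected from light / Measured by: endpoint fluorescence intensity from OMFP dephosphorylation / Read-out basis: % inhibition relative to no-enzyme and uninhibited control wells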
Rpn11 block = blocks the human proteasome subunit Rpn11; O00487; human 26S proteasome, Ub4-pepOG fluorescence polarization; 20S core pre-blocked with epoxomicin; inhibition, % at 20 µM; 0.59% of 360,000 active;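 active = inhibition at 20 µM, scaled to each plate's controls, above about 33%, limit read from the data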
STEP inh = STEP (human) phosphatase inhibition | P54829 | recombinant STEP, OMFP fluorogenic substrate, fluorescence | inhibition, % at 20 µM | 0.25% of 360,000 active;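 active = inhibition at 20 µM, scaled per plate between control wells, above about 37%, limit read from the data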;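 note: 0% = DMSO with enzyme and substrate and 100% = substrate only without enzyme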
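System: STEP phosphatase, cell-free reaction; Buffer or medium: Bis-Tris pH 6.0 buffer with DTT, detergent; Incubation: 20 min at room temperature, dark; Measured by: fluorescence, 480/540 nm.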
Scp1 inh = blocks human Scp-1 phosphatase activity. Q9GZU7. Recombinant Scp1, phosphopeptide, malachite green phosphate absorbance. inhibition, % at 20 µM. 0.88% of 340,000 active;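 active = inhibition above about 50% at 20 µM, limit read from the data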;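 note: plate controls were DMSO wells with enzyme for no effect and wells lacking enzyme for full effect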
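Test system – truncated SCP-1 phosphatase (76-261aa) · Reagent – Phosphorylated 17-residue peptide substrate · Incubation – 45 min room-temperature reaction, 5 min colour, 30 min stabiliser · Detection – colorimetric phosphate reagent with accelerator and stabiliser, absorbance at 630 nm · Measure – % inhibition at 20 µM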
DNMT1 inh = DNMT1 (human) enzyme inhibition; P26358; DNMT1 molecular beacon, Hinp1I cleavage, fluorescence; inhibition (reported as % activation of signal), % at 10 µM; 0.83% of 360,000 active; AID 588458; in the data active = inhibition above about 50%
Scp1 confirm = Scp-1 (human) inhibition, single-dose confirmed | inhibition, % at 20 µM | 61% of 2,500 active | shares compounds with Scp1 inh | recombinant SCP-1 catalytic domain, phosphate release, malachite green absorbance | AID 540281;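 note: plate controls were DMSO with enzyme for no effect and buffer wells lacking enzyme for full effect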
MG interference = colorimetric interference in Scp-1 counter-screen; AID 540313; shares compounds with Scp1 inh; apparent inhibition (interference), % at 20 µM; Colorimetric interference counterscreen, malachite green absorbance 630 nm; 2,500 tested, under 10 active;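 note: compounds added after enzyme reaction finished so only phosphate colour detection is probed; plate controls were DMSO wells with completed Scp-1 reaction for no effect and substrate wells lacking enzyme for full effect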
Scp-1 Tm shift = validation of human Scp-1 inhibitors by thermal shift binding | Recombinant SCP1, Sypro Orange thermal shift Tm | thermal shift relative to vanadate control, % at 40 µM | shares compounds with Scp1 inh | 25% of 1,500 active;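 active = substances whose mean melting-temperature shift, as a percentage of the reference inhibitor's shift, reaches about 5.3%, limit read from the data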;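 note: 0% = Tm of DMSO wells and 100% = Tm with sodium orthovanadate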
Active calls of the source: *; / = not tested or not shown.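 Rule for the calls, unless noted: active = inhibition of at least 30% at 20 µM; inactive = the rest.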

SMILES	LMPTP inh	Rpn11 block	STEP inh	Scp1 inh	DNMT1 inh	Scp1 confirm	MG interference	others
O=C(CCCCCCCC(=O)NNC(=O)Nc1ccccc1)NNC(=O)Nc1ccccc1	16	30	6	73*	0	65*	-16	Scp-1 Tm shift=-15
CC1(C)NC(=O)N(CC(O)COc2ccccc2C(=O)N2CCCCC2)C1=O (stereo unspecified)	-2	-5	-9	-7	3	/	/
O=C(CNC(=O)Cc1ccc(Cl)cc1)NCC(=O)N1CCCCC1	1	-9	-1	65*	0	-10	-14
Cc1ccc(S(=O)(=O)Oc2ccc(/C=C3/C(=N)N4C(=NC3=O)SN=C4S(C)(=O)=O)cc2)cc1	1	6	4	-7	-8	/	/
c1ccc2c(c1)ccn2CCCN1CCCCC1	1	-7	-2	-8	1	/	/
Cc1nnc(SCC(=O)Nc2sccc2C#N)s1	35	-7	3	60*	27	40*	-11	Scp-1 Tm shift=2
COc1ccc(/C=C/C(=O)Oc2ccc(/C=N\NC(=O)c3ccc(F)cc3)cc2)cc1	0	2	-2	-7	5	/	/
Nc1ccc(S(=O)(=O)NCC(=O)OC2CCOC2=O)cc1[N+](=O)[O-] (stereo unspecified)	0	-8	3	55*	39	19	-16
O=C1C=CC(=Nc2ccc3c(c2)Cc2cc(F)ccc2-3)O1	1	-4	0	11	-16	/	/
Cc1ccc2c(=O)c(C(=O)c3ccc(F)cc3)cn(CC(=O)NCc3ccco3)c2n1	1	-2	6	61*	15	52*	-15	Scp-1 Tm shift=-2
CCc1nc2ccc(C(=O)NCCCN3CCCC3=O)cn2c1N(CC)CCOC	0	-4	-5	/	0	/	/
COc1ccc(CN(C(=O)/C=C/c2ccco2)C2CCS(=O)(=O)C2)cc1 (stereo unspecified)	4	0	3	87*	12	46*	-13	Scp-1 Tm shift=2
CCOc1ccccc1OCCCC(=O)Nc1nc2ccccc2[nH]1	-1	-5	4	-2	1	/	/
CCCn1c(N)c(N(CCOC)C(=O)c2cc(-c3ccco3)nc3ccccc23)c(=O)[nH]c1=O	2	-7	2	20	11	/	/
Cc1ccc(S(=O)(=O)C(C#N)c2nc3ccccc3nc2N2CC(C)OC(C)C2)cc1C (stereo unspecified)	0	-4	-2	79*	-9	-13	-19
N#Cc1cccc(NC(=O)CSc2ccc3c4c(cccc24)C(=O)c2ccccc2-3)c1	27	-54	-9	42	82*	/	/
Cc1ccc(C(=O)NCCCNCCCNC(=O)c2ccc(C)nc2)cn1	-4	-12	0	-3	-1	/	/
COc1ccc(S(=O)(=O)NCCC(=O)NC2CCCCC2C)cc1[N+](=O)[O-] (stereo unspecified)	8	-9	9	56*	28	46*	-14	Scp-1 Tm shift=5.3*
COc1cccc(OC)c1C(=O)Nc1ccc2c(c1)Cc1ccccc1-2	2	-1	1	-3	-1	/	/
CN=c1scc(-c2ccccc2F)n1/N=C/c1ccc[nH]1	2	28	-4	3	-16	/	/
Cc1nn(Cc2ccccc2Cl)c(C)c1NC(=O)c1noc(C(C)C)c1[N+](=O)[O-]	-1	-4	-1	63*	0	-113	-10
O=C(NCCc1ccccn1)C1CC(=O)N(Cc2ccccc2Cl)C1 (stereo unspecified)	0	2	0	-7	-4	-25	-15
